Source: ChEMBL document CHEMBL1141433, “Tauramamide, a lipopeptide antibiotic produced in culture by Brevibacillus laterosporus isolated from a marine habitat: structure elucidation and synthesis” (2007)
Converted amounts (≈) assume the structure as drawn. The source made the active and inactive calls. The calls are words filed in the database; no cut-off is given here.

Assays:
Format in all cases: functional
Candida albicans [1] = test: Antimicrobial activity against Candida albicans by agar extract inclusion assay
Method in brief: (§1)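 Compound dissolved in DMSO or EtOH and mixed into Mueller Hinton agar cooled to 50 °C. Agar serially diluted 1:2 with more cooled agar. Pathogens spotted on the surface at about 2.5 × 10⁵ cells/mL inoculum. Plates incubated overnight at 37 °C and scored for growth inhibition to give the MIC.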

Staphylococcus aureus [2] = test: Antimicrobial activity against methicillin-resistant Staphylococcus aureus by Alamar blue assay
Method in brief: (§2)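 1:2 serial dilution in liquid culture; compound dissolved in DMSO or EtOH. Bacteria grown in TSB+ (5 g/L NaCl); C. albicans in Sabouraud or TSB+. Alamar Blue redox indicator read by colour: blue/purple means growth inhibited, bright pink means growth.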

Candida albicans [3] = test: Antimicrobial activity against Candida albicans by Alamar blue assay; method in brief: as §2
Staphylococcus aureus [4] = test: Antimicrobial activity against methicillin-resistant Staphylococcus aureus by agar extract inclusion assay; method in brief: as §1
Enterococcus sp. = test: Antimicrobial activity against Enterococcus sp. by Alamar blue assay; method in brief: as §2

Row | SMILES | MIC (Candida albicans [1]) [µg/mL] | Activity (Staphylococcus aureus [2]) | Activity (Candida albicans [3]) | MIC (Staphylococcus aureus [4]) [µg/mL] | MIC (Enterococcus sp.) [µg/mL] | MIC (Staphylococcus aureus [2]) [µg/mL] | MIC (Candida albicans [3]) [µg/mL]
1 | CC(C)CCCCCC(=O)N[C@H](Cc1ccc(O)cc1)C(=O)N[C@@H](CO)C(=O)N[C@H](CC(C)C)C(=O)N[C@@H](Cc1c[nH]c2ccccc12)C(=O)N[C@@H](CCCNC(=N)N)C(=O)O [TAURAMAMIDE] | 50 (≈ 57.9 µM) | inactive | inactive | 200 (≈ 231 µM) | 0.1 (≈ 0.116 µM) | – | –
2 | CCOC(=O)[C@H](CCCNC(=N)N)NC(=O)[C@H](Cc1c[nH]c2ccccc12)NC(=O)[C@@H](CC(C)C)NC(=O)[C@H](CO)NC(=O)[C@@H](Cc1ccc(O)cc1)NC(=O)CCCCCC(C)C [TAURAMAMIDE ETHYL ESTER] | 75 (≈ 84.1 µM) | – | – | 9.4 (≈ 10.5 µM) | 0.1 (≈ 0.112 µM) | 25 (≈ 28 µM) | 200 (≈ 224 µM)
